This is an account of results in ChEMBL document CHEMBL3425494, “Design, synthesis, and antitumor evaluation of novel histone deacetylase inhibitors equipped with a phenylsulfonylfuroxan module as a nitric oxide donor” (J Med Chem, 2015).

SMILES strings stand for the structures. The source made the active and inactive calls. No cut-off for these calls is given here.

A word on the IC50: it is the point on the concentration scale where inhibition reaches its midpoint. In general, T/C refers to the ratio of treated to control.

One data set has as its target T1, Histone deacetylase 11 (Homo sapiens, UniProt Q96DB2).
T1 sequence (Q96DB2 whole entry): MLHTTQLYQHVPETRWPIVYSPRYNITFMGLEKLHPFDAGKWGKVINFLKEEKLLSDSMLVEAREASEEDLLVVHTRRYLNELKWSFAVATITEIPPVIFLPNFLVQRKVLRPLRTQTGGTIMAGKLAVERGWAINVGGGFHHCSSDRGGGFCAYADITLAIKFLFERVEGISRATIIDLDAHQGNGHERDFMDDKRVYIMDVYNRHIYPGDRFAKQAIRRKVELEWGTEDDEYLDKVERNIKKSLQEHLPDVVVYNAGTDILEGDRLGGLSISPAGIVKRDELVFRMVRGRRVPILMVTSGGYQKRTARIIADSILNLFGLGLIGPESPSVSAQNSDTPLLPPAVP
The experiment in a line: Inhibition of full length human recombinant HDAC11 expressed in baculovirus infected insect S9 cells after 30 mins by fluorescence assay.

Data set [1] has as its target Histone deacetylase 2 (Homo sapiens) (UniProt Q92769). Particulars: HEL, 10 uM.
The subject of data set [2] is HEL. The experiment in a line: Cytotoxicity against hemoglobin treated human HEL cells assessed as growth inhibition at 2 uM treated for 24 hrs post hemoglobin challenge measured after 48 hrs by MTT assay. It is filed as functional, cell-based. The essentials: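 HEL cells in RPMI 1640/10% FBS, 37 °C, 5% CO₂, plated ≥4 h before treatment; pretreated 1 h with hemoglobin (0, 2.5, 5, 10 or 20 µM), then 2 µM compound for 24 h, incubated a further 48 h. MTT 0.5%, 4 h, formazan dissolved in DMSO, absorbance 490 and 630 nm; percent growth inhibition versus control; three independent experiments, mean ± SD.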
A general note: Tetrazolium assays rely on reduction of a dye to a coloured formazan, in cell work by metabolically active cells.

A short description of data set [3]: Cytotoxicity against human KG1 cells assessed as growth inhibition after 48 hrs by MTT assay. The following applies: KG-1, 48 h. Type of data set: functional, cell-based.
The subject of data set [4] is HEL. The experiment in a line: Cell cycle arrest in human HEL cells assessed as accumulation at G2 phase at 0.5 uM after 48 hrs by propidium iodide staining-based flow cytometric analysis (reference value: 5.28%). It is filed as functional. For orientation: In flow cytometry, cells or beads pass a laser one at a time.
The subject of data set [5] is Mus musculus. Put plainly: Toxicity in BALB/c-nu mouse xenografted with human HEL cells assessed as effect on spleen at 120 mg/kg/day, po administered for 21 days. Type of data set: organism-based. Further details: route oral. The following applies: in vivo, 504 h. The essentials:
(§1)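 Nude mice bearing HEL xenografts dosed orally 120 mg/kg/day for 21 days, 6 per group, controls on PBS/DMSO vehicle. After treatment, mice sacrificed and dissected to examine internal organs.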
A general note: In xenograft studies the graft and the host belong to different species.

Data set [6] relates to Mus musculus. Put plainly: Toxicity in BALB/c-nu mouse xenografted with human HEL cells assessed as effect on liver at 120 mg/kg/day, po administered for 21 days. The following applies: in vivo, 504 h. Type of data set: organism-based. Set-up: route oral. Put shortly:
as §1

A further data set deals with Histone deacetylase 3 (Homo sapiens, UniProt O15379). Put plainly: Inhibition of full length human recombinant HDAC3 expressed in baculovirus infected insect S9 cells using Ac-Leu-GlyLys(Ac)-AMC as substrate after 30 mins by fluorescence assay.
Data set [7] in a line: Cytotoxicity against human MDA cells assessed as growth inhibition after 48 hrs by MTT assay. Type of data set: functional, cell-based.
The nature of data set [8]: Cytotoxicity against human HCT116 cells assessed as growth inhibition after 48 hrs by MTT assay. It is filed as functional, cell-based. Particulars: HCT-116, 48 h.
Data set [9] concerns the target T2, Protein deacetylase HDAC6 (Homo sapiens, UniProt Q9UBN7).
T2 sequence (Q9UBN7 whole entry): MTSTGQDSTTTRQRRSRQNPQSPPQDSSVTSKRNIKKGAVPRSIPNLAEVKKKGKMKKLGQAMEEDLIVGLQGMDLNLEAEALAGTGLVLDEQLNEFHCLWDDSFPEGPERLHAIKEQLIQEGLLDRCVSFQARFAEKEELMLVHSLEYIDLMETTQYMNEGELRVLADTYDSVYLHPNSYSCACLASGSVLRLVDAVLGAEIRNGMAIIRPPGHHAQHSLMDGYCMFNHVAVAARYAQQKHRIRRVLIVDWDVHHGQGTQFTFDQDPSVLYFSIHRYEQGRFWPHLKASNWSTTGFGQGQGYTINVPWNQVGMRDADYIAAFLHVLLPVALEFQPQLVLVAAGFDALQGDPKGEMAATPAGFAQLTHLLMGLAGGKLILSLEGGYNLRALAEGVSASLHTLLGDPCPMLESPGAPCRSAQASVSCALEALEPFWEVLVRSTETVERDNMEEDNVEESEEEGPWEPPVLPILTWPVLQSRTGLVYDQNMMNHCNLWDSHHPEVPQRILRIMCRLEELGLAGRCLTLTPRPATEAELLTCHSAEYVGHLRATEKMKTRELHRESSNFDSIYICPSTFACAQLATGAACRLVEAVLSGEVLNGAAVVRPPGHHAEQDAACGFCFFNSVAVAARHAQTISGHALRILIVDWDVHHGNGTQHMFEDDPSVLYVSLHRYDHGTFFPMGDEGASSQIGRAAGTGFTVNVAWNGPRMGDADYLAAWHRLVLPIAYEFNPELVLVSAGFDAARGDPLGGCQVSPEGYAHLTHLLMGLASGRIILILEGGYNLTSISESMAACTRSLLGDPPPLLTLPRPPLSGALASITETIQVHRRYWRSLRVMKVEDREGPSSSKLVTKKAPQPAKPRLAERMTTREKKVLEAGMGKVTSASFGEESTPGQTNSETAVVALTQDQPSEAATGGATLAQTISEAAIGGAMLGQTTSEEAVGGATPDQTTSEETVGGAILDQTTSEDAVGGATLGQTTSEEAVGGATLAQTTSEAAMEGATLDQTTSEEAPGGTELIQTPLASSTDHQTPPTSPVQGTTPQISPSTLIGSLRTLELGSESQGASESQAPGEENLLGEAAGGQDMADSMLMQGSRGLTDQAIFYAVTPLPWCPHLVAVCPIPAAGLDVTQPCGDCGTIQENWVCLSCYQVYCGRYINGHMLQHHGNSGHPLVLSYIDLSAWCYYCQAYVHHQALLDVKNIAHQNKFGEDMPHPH
The experiment in a line: Inhibition of full length human recombinant HDAC6 expressed in baculovirus infected insect S9 cells using Ac-Leu-GlyLys(Ac)-AMC as substrate after 30 mins by fluorescence assay.

For data set [10], the system named is HEL. The experiment in a line: Antitumor activity against human HEL cells xenografted in BALB/c-nu mouse assessed as decrease in tumor volume at 100 mg/kg/day, po administered for 21 days measured every 3 days during compound dosing relative to control. It is filed as functional. Put shortly: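 Male athymic nude mice (6–8 weeks) inoculated s.c. in right flank with HEL cells cultured in RPMI 1640/10% FBS; treatment began when tumors were about 100 mm³ (~10 days), 6 mice per group. Oral gavage daily for 21 days; vehicle control PBS containing DMSO. Caliper measurement every 3 days, V = ab²/2; T/C = mean RTV treated / mean RTV control, RTV = Vt/V0.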

Data set [11] has as its system HEL. Put plainly: Antitumor activity against human HEL cells xenografted in BALB/c-nu mouse assessed as inhibition of tumor growth at 100 mg/kg/day, po administered for 21 days measured every 3 days during compound dosing relative to control. Type of data set: functional. Particulars: read-out: TGI. Put shortly: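 HEL s.c. xenografts in male BALB/c-nu mice (6–8 weeks), randomized at ~100 mm³, 6 per group; daily oral dosing for 21 days versus PBS/DMSO vehicle group. […] Student's two-tailed t test, p < 0.05.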

Chain of Histone deacetylase 3 (O15379 whole entry): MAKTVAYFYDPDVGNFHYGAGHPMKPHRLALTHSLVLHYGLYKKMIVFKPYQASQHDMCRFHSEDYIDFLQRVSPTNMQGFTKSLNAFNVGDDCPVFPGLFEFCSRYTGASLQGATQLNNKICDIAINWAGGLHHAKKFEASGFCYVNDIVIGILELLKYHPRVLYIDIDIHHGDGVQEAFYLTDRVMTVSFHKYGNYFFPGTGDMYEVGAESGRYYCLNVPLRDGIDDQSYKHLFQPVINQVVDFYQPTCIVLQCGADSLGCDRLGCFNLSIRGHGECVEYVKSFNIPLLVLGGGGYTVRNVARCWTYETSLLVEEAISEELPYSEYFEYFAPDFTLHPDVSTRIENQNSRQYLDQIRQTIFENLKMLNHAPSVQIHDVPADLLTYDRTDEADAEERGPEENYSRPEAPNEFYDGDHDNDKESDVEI
Chain of Histone deacetylase 2 (Homo sapiens) (Q92769 whole entry): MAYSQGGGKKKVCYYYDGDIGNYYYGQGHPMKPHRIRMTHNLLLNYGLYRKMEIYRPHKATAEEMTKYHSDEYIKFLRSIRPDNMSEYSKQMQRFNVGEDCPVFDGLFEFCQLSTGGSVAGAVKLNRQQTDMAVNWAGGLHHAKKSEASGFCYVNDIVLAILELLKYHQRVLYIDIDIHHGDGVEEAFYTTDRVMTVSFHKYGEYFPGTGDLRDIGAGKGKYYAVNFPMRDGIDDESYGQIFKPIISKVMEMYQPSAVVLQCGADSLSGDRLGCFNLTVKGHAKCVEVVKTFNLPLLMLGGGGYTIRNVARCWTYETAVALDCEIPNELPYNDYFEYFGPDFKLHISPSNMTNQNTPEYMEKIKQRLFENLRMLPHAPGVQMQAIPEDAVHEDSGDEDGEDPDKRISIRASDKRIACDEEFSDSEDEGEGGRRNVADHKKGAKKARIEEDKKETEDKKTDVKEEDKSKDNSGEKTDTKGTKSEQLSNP

With `O=C(CCCCCOc1no[n+]([O-])c1S(=O)(=O)c1ccccc1)NO`, the 50% inhibitory concentration (IC50) at Histone deacetylase 11 was found to be 0.608 µM; in data set [3] it was 1.75 µM; at Histone deacetylase 3, 0.532 µM; in data set [7], 2.25 µM; in data set [8], 1.51 µM; in [9], 0.0074 µM. The inhibition result in data set [1] is “inactive”. Also, the “growth inhibition (GI)” value in the data set with HEL [2] was “inactive”. Further, the values for the Activity in the data set on HEL [4], in the data set with Mus musculus [5] and in the data set with Mus musculus [6] were 0.45%, “Non-toxic” and “Non-toxic”, respectively. Also, the T/C with HEL [10] came out at 56%. The inhibition in vivo at 100 mg/kg/day with HEL [11] was determined as 38%.
